From article PMC3919449 (Chemistry & biology, 2013)

Legend:
[1] = tested on: BE(2)-C cells; assay: GE-HTS neuroblastoma differentiation signature in BE; type: cell-based; conditions: for induction of the differentiation signature (differentiation score): two days of treatment
In short: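 In BE(2)-C cells with 2 nM cisRA as differentiation enhancer, test compound applied at eight concentrations in duplicate for 2 days. Controls were 1 μM cisRA (positive) and DMSO (negative), plus a cisRA dose-response plate per run. GE-HTS gave the differentiation score. AUC: cubic natural spline at 50 points over log dose, trapezoid areas against the mean DMSO score, divided by log-concentration range.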

[2] = tested on: SH-SY5Y; assay: GE-HTS neuroblastoma differentiation signature in SH-SY5Y; type: cell-based; conditions: second cell line
[3] = tested on: HDACs 4-9; assay: HDAC activity assay, other HDACs; type: biochemical; conditions: HDACs 4-9, same concentration range
In short: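 Recombinant full-length HDAC preincubated 3 h with test compound, then fluorogenic substrate at Km: MAZ1600 for HDAC6 (9 μM); MAZ1675 for HDAC4 (10 μM), 5 (40 μM), 7 (22 μM), 8 (282 μM), 9 (26 μM). Trypsin-coupled AMC release read every 5 min; linear-range rate normalized to DMSO (<0.5%); IC50 by unconstrained logistic regression.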

[4] = tested on: Kelly, LAN-1, BE(2)-C, and SH-SY5Y; assay: GE-HTS differentiation signature in four neuroblastoma cell lines; type: cell-based; conditions: two day and five day time points
In short: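 Cells grown in DMEM with 10% FBS and 1% penicillin-streptomycin with glutamine, then exposed to the test compound over a concentration range for 2 or 5 days. Read-out is GE-HTS: ligation-mediated amplification with fluorescent bead detection of 59 signature genes. Differentiation score is the signature-gene expression divided by mean control-gene expression, summed with weights/signs from cisRA vs DMSO controls. Four replicates; one-way ANOVA with Bonferroni versus DMSO.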

[5] = tested on: BE(2)-C cells; assay: NF-M immunofluorescence, morphologic changes; type: cell-based; conditions: NF-M labeling
In short: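 BE(2)-C cells treated in duplicate with DMSO vehicle or the test compound for 72 h. Cells washed, fixed in 4% formaldehyde and permeabilized with 0.2% Triton X-100. Stained with monoclonal anti-NF-M and an Alexa Fluor 568 secondary. Mounted in antifade with DAPI counterstain; neurite projections examined.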

[6] = tested on: Kelly, LAN-1, BE(2)-C, and SH-SY5Y; assay: ATP-based viability; conditions: four neuroblastoma cell lines, five days of treatment
In short: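 Kelly, LAN-1, BE(2)-C and SH-SY5Y grown in DMEM with 10% FBS and 1% penicillin-streptomycin with glutamine, identity confirmed by STR profiling. Cells exposed to test compound over a 9-point concentration range for five days; viability read by ATP luminescence (CellTiter Glo) per manufacturer's instructions.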

[7] = tested on: histone H3 acetylation in BE(2)-C cells; assay: Immunoblot for acetylated histone H3; type: cell-based; conditions: six hours of treatment
In short: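 BE(2)-C cells exposed to the test compound or DMSO for six hours; nuclear extracts then immunoblotted for acetylated histone H3.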

Q: How did the “induction of the differentiation signature (differentiation score)” value (shortened to “induction … (differentiation score)”) [1] turn out when `CC1=C(/C=C/C(C)=C/C=C/C(C)=C/C(=O)O)C(C)(C)CCC1` [ATRA, all-trans retinoic acid] was run?
A: Its value is “induce the differentiation signature in a dose-dependent manner”.

Q: How did the “induction … (differentiation score)” value [1] turn out when `C[C@H](CO)N1C[C@H](C)[C@H](CN(C)Cc2ccc(C(=O)Nc3ccccc3N)cc2)Oc2c(cccc2N(C)C)C1=O` [BRD6332] was run?
A: The value was “greatly dampened differentiation activity”.

Q: Which results are given for `C[C@H](CO)N1C[C@H](C)[C@H](CN(C)Cc2ccc(C(=O)Nc3ccccc3N)cc2)Oc2ccc(N(C)C)cc2C1=O` [BRD6819]?
A: induction of the differentiation signature (differentiation score) [1]: induced the differentiation signature in a manner similar to BRD8430; induction of the differentiation signature [2]: confirmed to induce the differentiation signature

Q: How did the “IC50 for inhibition of the other HDACs” value [3] turn out when `C[C@H](CO)N1C[C@H](C)[C@H](CN(C)Cc2ccc(C(=O)Nc3ccccc3N)cc2)Oc2ccc(N(C)C)cc2CC1=O` [BRD8430] was run?
A: Its value is “not able to determine IC50 values”.

Q: And the “induction … (differentiation score)” value [1]?
A: Its value is “significantly inducing the signature at all eight concentrations tested”.

Q: What about the “AUC of the differentiation score across eight concentrations” value ([1]; two days, eight concentrations) of the same molecule?
A: Its value is “highest AUC value of the 32 compounds evaluated”.

Q: And the “induction of the differentiation signature” value [2]?
A: The value was “confirmed to induce the differentiation signature”.

Q: And the “induction of the differentiation signature” value [4]?
A: The value was “induce the differentiation signature in a concentration-dependent manner”.

Q: What about the “morphologic changes consistent with differentiation” value [5] of the same molecule?
A: The value was “induced morphologic changes, including neurite outgrowth”.

Q: And the viability [6]?
A: The viability was “reduced the viability”.

Q: What about the “histone H3 acetylation” value [7] of the same molecule?
A: Its value is “increased histone H3 acetylation in a concentration-dependent manner”.

Q: How did the “induction … (differentiation score)” value [1] turn out when `CC(=O)Nc1ccc(C(=O)Nc2ccccc2N)cc1` [CI-994] was run?
A: The value was “significantly induced differentiation at multiple concentrations”.

Q: How did the “induction … (differentiation score)” value [1] turn out when `Nc1ccccc1NC(=O)c1ccc(CNC(=O)OCc2cccnc2)cc1` [MS-275] was run?
A: Its value is “significantly induced differentiation at multiple concentrations”.

Q: With `O=C(CCCCCCC(=O)Nc1ccccc1)NO` [Vorinostat, vorinostat] as the molecule, how does the “induction … (differentiation score)” value [1] read?
A: The value was “significantly induced differentiation at multiple concentrations”.

Q: With `CC1=C(/C=C/C(C)=C/C=C/C(C)=C\C(=O)O)C(C)(C)CCC1` [cisRA, 13-cis retinoic acid] as the molecule, how does the “induction … (differentiation score)” value [1] read?
A: Its value is “induce the differentiation signature in a dose-dependent manner”.
